≈ marks a conversion by molar mass, not a printed value. Calls of active or inactive are those of the source. No cut-off for these calls is given here.
Legend:
Staphylococcus aureus [1] = assay: Antibacterial activity against methicillin-sensitive Staphylococcus aureus 8325-4 assessed as growth inhibition after 24 hrs by CLSI broth microdilution method; format: functional; details: 8325-4, 24 h
In short: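 MSSA strain 8325-4; log-phase inoculum at 10⁵ CFU/mL. 2-fold serial dilutions, 64 to 0.031 µg/mL, in cation-adjusted Mueller-Hinton broth. Aerobic incubation, 24 h, 37 °C. Growth read as OD₆₀₀. MIC is the lowest concentration giving ≥90% growth inhibition.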

Enterococcus faecalis [2] = assay: Antibacterial activity against vancomycin-sensitive Enterococcus faecalis ATCC 19433 assessed as growth inhibition after 24 hrs by CLSI broth microdilution method; format: functional; details: ATCC 19433, 24 h
In short: (§1)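 Run per CLSI broth microdilution. Log-phase E. faecalis at 10⁵ CFU/mL in brain-heart infusion broth with 2-fold serial dilutions (64 to 0.031 µg/mL), incubated aerobically 24 h at 37 °C. Growth is measured by OD₆₀₀, and MIC is the lowest concentration inhibiting growth by ≥90%.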

Staphylococcus aureus [3] = assay: Antibacterial activity against methicillin-resistant Staphylococcus aureus ATCC 33591 assessed as growth inhibition after 24 hrs by CLSI broth microdilution method; format: functional; details: ATCC 33591, 24 h
In short: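 CLSI broth microdilution. Log-phase bacteria at 10⁵ CFU/mL are added to 2-fold serial dilutions from 64 to 0.031 µg/mL in cation-adjusted Mueller-Hinton broth with 2% NaCl. Plates are incubated aerobically for 24 h at 37 °C and growth is read as OD₆₀₀. MIC is the lowest concentration giving ≥90% growth inhibition.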

Enterococcus faecalis [4] = assay: Antibacterial activity against vancomycin-resistant Enterococcus faecalis ATCC 51575 assessed as growth inhibition after 24 hrs by CLSI broth microdilution method; format: functional; details: ATCC 51575, 24 h; in short: as §1
[5] = molecular target: T1, Cell division protein FtsZ (Staphylococcus aureus) (UniProt P0A031); assay: Stimulation of Staphylococcus aureus ATCC 33591-D FtsZ polymerization expressed in Escherichia coli BL21 (DE3) assessed as inhibition of FtsZ Z-ring formation at 40 ug/mL by microtiter plate-based turbidity assay; details: TDE = time-dependent effect
T1 sequence (whole entry): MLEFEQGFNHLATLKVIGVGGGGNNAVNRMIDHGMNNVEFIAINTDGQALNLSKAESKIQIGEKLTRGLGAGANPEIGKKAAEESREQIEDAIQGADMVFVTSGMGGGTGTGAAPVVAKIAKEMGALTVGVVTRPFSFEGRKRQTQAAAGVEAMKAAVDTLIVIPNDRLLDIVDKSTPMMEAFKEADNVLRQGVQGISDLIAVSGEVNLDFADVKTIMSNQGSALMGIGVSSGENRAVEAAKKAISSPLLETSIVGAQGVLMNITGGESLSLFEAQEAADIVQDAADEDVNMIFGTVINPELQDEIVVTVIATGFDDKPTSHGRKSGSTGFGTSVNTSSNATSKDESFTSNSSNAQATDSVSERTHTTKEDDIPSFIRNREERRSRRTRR
In short: (§2)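 SaFtsZ expressed in E. coli BL21 (DE3) under 1 mM IPTG induction for 3 h at 37 °C. Purified by MonoQ anion exchange then Superdex-200, about 90% pure. Turbidity assay at 25 °C in 50 mM Tris·HCl pH 7.4, 50 mM KCl, 2 mM magnesium acetate, 1 mM GTP. Compound at 40 µg/mL. Reaction started with 10 µM protein (final). A₃₄₀ monitored continuously for 300 min.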

[6] = molecular target: T1, Cell division protein FtsZ (Staphylococcus aureus); assay: Stimulation of Staphylococcus aureus ATCC 33591-D FtsZ polymerization expressed in Escherichia coli BL21 (DE3) assessed as inhibition of FtsZ Z-ring formation at 40 ug/mL measured for 300 mins by microtiter plate-based turbidity assay; in short: as §2

SMILES	MIC (Staphylococcus aureus [1]) [µg/mL]	MIC (Enterococcus faecalis [2]) [µg/mL]	MIC (Staphylococcus aureus [3]) [µg/mL]	MIC (Enterococcus faecalis [4]) [µg/mL]	inhibition [5]	inhibition [6]
COc1ccc2c(c[n+](C)c3c4cc5c(cc4ccc23)OCO5)c1OC [CHELERYTHRINE]	4	32	4	32	–	–
CN(C)[C@@H]1C(O)=C(C(N)=O)C(=O)[C@@]2(O)C(O)=C3C(=O)c4c(O)cccc4[C@@](C)(O)[C@H]3C[C@@H]12 [TETRACYCLINE]	0.06 (≈ 0.135 µM)	0.5 (≈ 1.13 µM)	64 (≈ 144 µM)	> 64	–	–
CC(C)(C)c1ccc(-c2ccc(CN)c3ccccc23)cc1	4 (≈ 13.8 µM)	8 (≈ 27.6 µM)	8 (≈ 27.6 µM)	8 (≈ 27.6 µM)	–	–
CC(C)(C)c1ccc(-c2ccc(CN=C(N)N)c3ccccc23)cc1	2 (≈ 6.03 µM)	2 (≈ 6.03 µM)	2 (≈ 6.03 µM)	2 (≈ 6.03 µM)	–	–
NC(N)=NCc1cccc2c(-c3ccc(C4CC4)cc3)cccc12	1 (≈ 3.17 µM)	8 (≈ 25.4 µM)	8 (≈ 25.4 µM)	8 (≈ 25.4 µM)	–	–
COc1cc(C(F)(F)F)ccc1-c1cccc2c(CN=C(N)N)cccc12	2 (≈ 5.36 µM)	4 (≈ 10.7 µM)	8 (≈ 21.4 µM)	4 (≈ 10.7 µM)	–	–
NC(N)=NCc1cccc2c(-c3ccc(Cl)cc3)cccc12	2 (≈ 6.46 µM)	8 (≈ 25.8 µM)	8 (≈ 25.8 µM)	8 (≈ 25.8 µM)	–	–
COc1cc(C(F)(F)F)ccc1-c1cccc2c(CCN)cccc12	8 (≈ 23.2 µM)	8 (≈ 23.2 µM)	16 (≈ 46.3 µM)	8 (≈ 23.2 µM)	–	–
CCC[C@@H]1C[C@@H](C(=O)N[C@@H]([C@H]2O[C@H](SC)[C@H](O)[C@@H](O)[C@H]2O)[C@H](C)Cl)N(C)C1 [CLINDAMYCIN]	0.03 (≈ 0.0706 µM)	2 (≈ 4.71 µM)	> 64	> 64	–	–
NCCc1cccc2c(-c3ccc(C(F)(F)F)cc3O)cccc12	8 (≈ 24.1 µM)	16 (≈ 48.3 µM)	16 (≈ 48.3 µM)	16 (≈ 48.3 µM)	–	–
CC(C)(C)c1ccc(-c2cccc3c(CN)cccc23)cc1	4 (≈ 13.8 µM)	8 (≈ 27.6 µM)	4 (≈ 13.8 µM)	8 (≈ 27.6 µM)	–	–
CC(C)(C)c1ccc(-c2cccc3c(CCN=C(N)N)cccc23)cc1	1 (≈ 2.89 µM)	2 (≈ 5.79 µM)	2 (≈ 5.79 µM)	2 (≈ 5.79 µM)	–	–
CN[C@H](CC(C)C)C(=O)N[C@H]1C(=O)N[C@@H](CC(N)=O)C(=O)N[C@H]2C(=O)N[C@H]3C(=O)N[C@H](C(=O)N[C@H](C(=O)O)c4cc(O)cc(O)c4-c4cc3ccc4O)[C@H](O)c3ccc(c(Cl)c3)Oc3cc2cc(c3O[C@@H]2O[C@H](CO)[C@@H](O)[C@H](O)[C@H]2O[C@H]2C[C@](C)(N)[C@H](O)[C@H](C)O2)Oc2ccc(cc2Cl)[C@H]1O [VANCOMYCIN]	–	1 (≈ 0.69 µM)	–	> 64	–	–
N=C(N)Cc1cccc2c(-c3ccc(C(F)(F)F)cc3)cccc12	4 (≈ 12.2 µM)	4 (≈ 12.2 µM)	8 (≈ 24.4 µM)	8 (≈ 24.4 µM)	–	–
NC(N)=NCc1cccc2c(-c3ccc(Br)cc3)cccc12	2 (≈ 5.65 µM)	8 (≈ 22.6 µM)	8 (≈ 22.6 µM)	8 (≈ 22.6 µM)	–	–
COc1cc(C(F)(F)F)ccc1-c1cccc2c(CCN=C(N)N)cccc12	2 (≈ 5.16 µM)	4 (≈ 10.3 µM)	8 (≈ 20.7 µM)	4 (≈ 10.3 µM)	–	–
CC(C)(C)c1ccc(-c2cccc3c(CCN)cccc23)cc1	2 (≈ 6.59 µM)	2 (≈ 6.59 µM)	4 (≈ 13.2 µM)	4 (≈ 13.2 µM)	tde	inactive
CC(C)(C)c1ccc(-c2cccc3c(CN=C(N)N)cccc23)cc1	0.5 (≈ 1.51 µM)	2 (≈ 6.03 µM)	2 (≈ 6.03 µM)	4 (≈ 12.1 µM)	tde	inactive
NC(N)=NCc1cccc2c(-c3ccc(C(F)(F)F)cc3)cccc12	2 (≈ 5.82 µM)	8 (≈ 23.3 µM)	8 (≈ 23.3 µM)	16 (≈ 46.6 µM)	–	–
C[n+]1cc2c3c(ccc2c2ccc4cc5c(cc4c21)OCO5)OCO3 [SANGUINARIUM]	2	8	2	16	–	–
CC(C)(C)c1ccc(-c2cccc3c(CC(=N)N)cccc23)cc1	4 (≈ 12.6 µM)	4 (≈ 12.6 µM)	4 (≈ 12.6 µM)	8 (≈ 25.3 µM)	–	–
CC[C@H]1OC(=O)[C@H](C)[C@@H](O[C@H]2C[C@@](C)(OC)[C@@H](O)[C@H](C)O2)[C@H](C)[C@@H](O[C@@H]2O[C@H](C)C[C@H](N(C)C)[C@H]2O)[C@](C)(O)C[C@@H](C)C(=O)[C@H](C)[C@@H](O)[C@]1(C)O [ERYTHROMYCIN]	0.13 (≈ 0.177 µM)	1 (≈ 1.36 µM)	> 64	> 64	–	–
Cc1onc(-c2ccccc2)c1C(=O)N[C@@H]1C(=O)N2[C@@H]1SC(C)(C)[C@@H]2C(=O)O [OXACILLIN]	0.06 (≈ 0.149 µM)	8 (≈ 19.9 µM)	> 64	> 64	–	–
CC(C)(C)c1ccc(-c2ccc(CCN=C(N)N)c3ccccc23)cc1	2 (≈ 5.79 µM)	2 (≈ 5.79 µM)	4 (≈ 11.6 µM)	4 (≈ 11.6 µM)	–	–
CC(C)(C)c1ccc(-c2ccc(CCN)c3ccccc23)cc1	4 (≈ 13.2 µM)	4 (≈ 13.2 µM)	4 (≈ 13.2 µM)	4 (≈ 13.2 µM)	–	–
NC(N)=NCCc1cccc2c(-c3ccc(C(F)(F)F)cc3)cccc12	1 (≈ 2.8 µM)	4 (≈ 11.2 µM)	4 (≈ 11.2 µM)	4 (≈ 11.2 µM)	–	–

— ChEMBL document CHEMBL2311247, “Antimicrobial activity of various 4- and 5-substituted 1-phenylnaphthalenes” (2013)
